# Screening data deposited in PubChem BioAssay by The Scripps Research Institute Molecular Screening Center.
# IMP-1 inhibitor = blocks Pseudomonas aeruginosa IMP-1 metallo-beta-lactamase; purified IMP-1, nitrocefin hydrolysis, epi-absorbance fluorescence; inhibition, % at 5.6 µM; 290,000 compounds, 0.45% hits; AID 1556;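 active = inhibition above the mean plus 3 SD of all compounds in the same screening run, cut at about 4.5% in these data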
#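 Assay system: purified recombinant IMP-1 beta-lactamase. Input: IMP-1 0.2 nM before substrate addition. Buffer or medium: Zinc- and detergent-supplemented HEPES buffer, pH 7.1. Schedule: 25 °C, 15 min preincubation, 25 min reaction. Signal: Epi-absorbance fluorescence, 480 nm excitation, 530 nm emission. Evaluation: percent inhibition from optical density relative to buffer-blank wells.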
# CTSL1 counter-1 = counter-screen for PFM18AAP inhibitors: inhibitors of F. hepatica cathepsin L1. inhibition, % at 5.96 µM. 300,000 compounds, 0.49% hits. recombinant F. hepatica cathepsin L1, Z-Leu-Arg-MCA fluorescence. AID 1906;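 active = inhibition above the mean of all tested compounds plus 3 SD, set per screening campaign, cut at about 17% in these data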
# VIM-2 inh = inhibitors of Pseudomonas aeruginosa VIM-2 metallo-beta-lactamase; purified VIM-2, nitrocefin hydrolysis, epi-absorbance fluorescence; AID 1527; 290,000 compounds, 0.89% hits; inhibition, % at 5.6 µM;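 active = inhibition above the mean of all tested compounds plus 3 SD, cutoff set per screening run, cut at about 7.5% in these data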;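 note: red hydrolysis product quenches plate fluorescence so inhibitors raise well fluorescence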
# PfM18AAP inh-1 = PfM18AAP enzyme inhibition; recombinant PfM18AAP, H-Glu-NHMec fluorogenic cleavage; inhibition, % at 7.35 µM; 290,000 compounds, 1.2% hits;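 active = inhibition above the campaign mean inhibition over all tested compounds plus 3 SD, cut at about 28% in these data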
# PfM18AAP inh-2 = confirmation of Plasmodium falciparum M18 aspartyl aminopeptidase inhibitors; inhibition, % at 7.35 µM; shares compounds with PfM18AAP inh-1; AID 2170; recombinant PfM18AAP, H-Glu-NHMec fluorogenic cleavage; 2,400 compounds, 28% hits;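 active = mean inhibition over replicate wells above the hit cutoff set for the earlier primary screen, cut at about 29% in these data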
# CTSL1 counter-2 = counter-screen for PFM18AAP inhibitors: confirmation of human cathepsin L inhibitors | inhibition, % at 5.96 µM | 2,400 tested, under 10 active | purified cathepsin L1, Z-Leu-Arg-MCA fluorescence | shares compounds with PfM18AAP inh-1;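 active = average inhibition across replicates above the hit cutoff set in the earlier primary screen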
# Target sequence (P07711 whole entry, looked up): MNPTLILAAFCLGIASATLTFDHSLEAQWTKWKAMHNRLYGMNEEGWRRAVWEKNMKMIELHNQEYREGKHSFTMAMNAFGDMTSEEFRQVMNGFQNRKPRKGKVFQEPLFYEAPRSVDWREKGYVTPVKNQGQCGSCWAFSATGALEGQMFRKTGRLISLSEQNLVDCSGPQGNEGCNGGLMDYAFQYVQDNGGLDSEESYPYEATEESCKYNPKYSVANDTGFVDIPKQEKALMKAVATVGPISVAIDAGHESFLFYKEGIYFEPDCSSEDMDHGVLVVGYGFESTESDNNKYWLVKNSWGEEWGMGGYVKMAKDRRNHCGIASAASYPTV
# A number is an active result; - = inactive; . = not tested or not shown. An excerpt weighted towards active compounds, which were near 2.7% of everything screened.
SMILES,IMP-1 inhibitor,CTSL1 counter-1,VIM-2 inh,PfM18AAP inh-1,PfM18AAP inh-2,CTSL1 counter-2
Cn1c(C(=O)NCCN2CCN(Cc3ccccc3)CC2)cc2c(=O)n(C)c3ccccc3c21,.,-,.,.,.,.
COc1cccc(C(=S)N2CCCC2)c1OC,-,-,-,39,-,-
CCOc1ccccc1N/C(=C(/C(Cl)=C(Cl)Cl)[N+](=O)[O-])n1cncn1,-,-,-,82.8,73.5,-
COc1ccc(/C=N/Nc2cn[nH]c(=O)c2Cl)cc1,-,-,-,-,.,.
O=C(COc1ccc([N+](=O)[O-])cc1)Nn1cnnc1,-,-,-,41,-,-
O=C(CSc1n[nH]c(-c2ccccc2)n1)c1ccc(O)c(O)c1,-,-,-,59.7,36.1,-
CCC(=O)N/N=C/c1ccc(-c2ccc([N+](=O)[O-])cc2)o1,-,-,-,-,.,.
Oc1ccc(/C=N/Nc2cc(N3CCCC3)nc(N3CCCC3)n2)cc1O,-,-,-,40.4,-,-
Cc1sc2c(c1C)C(=O)NC(c1cccc(O)c1)N2 (configuration not stated),-,-,-,49,-,-
S=c1nc(-c2ccco2)[nH][nH]1,-,-,-,44.4,-,-
CC(=O)c1ccc(O)c(CSC2=NCCS2)c1,-,-,-,-,.,.
O=C(COc1ccccc1)N/N=C/c1ccc([N+](=O)[O-])o1,-,-,-,39,-,-
COc1ccc(NC(=S)NCCN2CCC(C)CC2)cc1Cl,-,-,-,36,-,-
Fc1ccccc1NC(=S)Nn1cnnc1,-,-,-,75,54,-
O=C(CCc1nnc2ccc(N3CCOCC3)nn12)Nc1ccc(F)cc1F,-,-,-,-,.,.
CCOc1ccc(NC(=O)Cn2sc3nc(C)cc(C)c3c2=O)cc1,-,-,-,56.0,36.2,-
Cc1c(C)c2c(OCC(=O)NCC(C)C)cc3c(c2oc1=O)CCC(C)(C)O3,-,.,-,-,.,.
O=C1CC(c2ccco2)CC(O)=C1C=Nc1cc(Cl)ccc1O (configuration not stated),-,-,-,33.2,-,-
Cc1ccc(S(=O)(=O)c2c(N)n(CCCN(C)C)c3nc4ccccc4nc23)cc1,-,-,-,-,.,.
O=C1N=C(N2CCOCC2)S/C1=C/c1cccs1,-,-,-,-,.,.
CSc1ccc(/C=N/n2c(Cc3ccc(Br)cc3)n[nH]c2=S)cc1,-,-,-,-,.,.
O=C(c1ccc(=O)[nH]c1)N1CCN(S(=O)(=O)c2cc(C(F)(F)F)ccc2Cl)CC1,-,-,-,-,.,.
Cc1ccc(S(=O)(=O)NNC(=S)NC(=O)c2ccc([N+](=O)[O-])cc2)cc1,-,-,-,48,-,-
Fc1ccccc1/C=N/Nc1ncnc2nc[nH]c12,-,-,-,33,-,-
O=C(N/N=C/c1ccc(O)c(O)c1)NC12CC3CC(CC(C3)C1)C2,-,-,-,48,-,-
SMILES,IMP-1 inhibitor,CTSL1 counter-1,VIM-2 inh,PfM18AAP inh-1,PfM18AAP inh-2,CTSL1 counter-2
CCCCNC(=O)NNc1nc(Cl)cc(C)c1C#N,-,-,-,54,45,-
CCOc1ccc(CC(=O)C2C(=O)CCCC2=O)cc1OCC,-,-,-,33,-,-
CCn1c(=O)c(CCC(=O)NCC2CCCO2)c(C)c2c(C)nn(-c3ccccc3)c21 (configuration not stated),-,-,-,-,.,.
O=C(c1ccco1)N1CCN(c2ncccn2)CC1,-,-,-,-,.,.
O=C(NCCC1=CCCCC1)C1CCN(S(=O)(=O)c2ccccc2C(F)(F)F)CC1,.,-,.,.,.,.
C=CCc1cccc(C=Nc2cc(Br)ccc2O)c1O,-,-,-,-,.,.
Cc1cc(C)nc(NNC2=CC(=[N+]3CCCCC3)CC(C)(C)C2)n1,-,-,-,56,40,-
O=C(Cc1cccs1)NNC(=S)NC(=O)c1ccco1,-,-,-,33.5,-,-
O=C(O)CCC(=O)Nc1ccc(Cc2ccc(NC(=O)CCC(=O)O)c(O)c2)cc1O,-,-,-,57.5,-,-
CCN(CC)c1ccc(C=Nc2ccc(C)cc2)c(O)c1,-,-,-,-,.,.
CC(C)(C)NC(=O)C(Cc1ccccc1)N1C(=O)c2ccccc2C1=O (configuration not stated),-,-,-,-,.,.
N/C(=N\OS(=O)(=O)c1ccc(Cl)cc1)c1cccnc1,-,-,-,-,.,.
COc1ccc(OCC(=O)NNC(=S)NC(=O)c2ccc([N+](=O)[O-])cc2)cc1,-,-,-,33,-,-
O=[N+]([O-])/C(C(Cl)=C(Cl)Cl)=C(\Nc1ccc(F)cc1)n1cncn1,-,-,-,80.6,79.3,-
O=C(NNc1cc(C(F)(F)F)ccc1Cl)c1ccc(=O)[nH]c1,-,-,-,44,-,-
CCN(CC)c1ccc(/C=N/NC(=O)OC)c(O)c1,-,-,-,-,.,.
Cc1cc(C)n(CCCNC(=O)CCNS(=O)(=O)c2ccccc2C(F)(F)F)n1,-,-,-,-,.,.
Cc1cc(SCC(=O)c2ccc(O)c(O)c2)nc2ccccc12,-,-,-,46.3,-,-
CC(C)NCC(O)c1ccc2ccccc2c1 (configuration not stated),.,-,.,.,.,.
O=C(NNc1cc(Cl)ccc1Cl)c1c(F)cccc1Cl,-,-,-,-,.,.
Cc1cc(C)cc(OCC(=O)NNC(=O)CCC(=O)NCc2ccccc2)c1,-,-,-,-,.,.
CCOC(=O)NNC(=O)NCCCCCCNC(=O)NNC(=O)OCC,-,-,-,-,.,.
Cc1ccccc1C(=O)Nc1ccnn1C1CCN(Cc2cnn(C(C)C)c2)CC1,-,-,-,-,.,.
CCOc1ccc(N2C(=O)S/C(=C\c3cc(OC)c(OC)c(OC)c3)C2=O)cc1,-,-,-,-,.,.
N#C/C(=C\c1ccc(O)c(O)c1)C(=O)N1CCCC1,-,-,-,56,-,-
SMILES,IMP-1 inhibitor,CTSL1 counter-1,VIM-2 inh,PfM18AAP inh-1,PfM18AAP inh-2,CTSL1 counter-2
COc1ccccc1CNc1nc(C)c(C(=O)N(C)C)s1,-,.,-,34,-,-
COc1cccc(/C=C2\SC(=O)N(CCC(=O)N3CCC(C(=O)O)CC3)C2=O)c1,-,-,-,35,-,-
CCOc1ccc(CC(=O)C2C(=O)CC(C)(C)CC2=O)cc1OCC,-,-,-,-,.,.
O=S(=O)(c1ccccc1)N1CCC(n2nnc3cc(F)ccc32)CC1,-,-,-,-,.,.
COc1ccc(-n2c(O)c(/C=C3\C=Nc4ccccc43)c(=O)[nH]c2=O)cc1,-,.,-,32,-,-
Oc1ccc(/C=N/NC(=S)N/N=C/c2ccc(O)cc2)cc1,-,-,-,34,-,19
Cc1cccc(C(=O)Nc2ccc(C(=O)N/N=C/c3ccc(C)o3)cc2)c1,-,-,-,42,-,-
Oc1ccc(-c2csc(Nc3ccccn3)n2)cc1O,-,-,-,64,47,-
Cc1c(Cc2ccccc2)c(=O)oc2cc(O)ccc12,-,-,-,-,.,.
CCc1nnc(N/N=C/c2ccc(-c3ccc([N+](=O)[O-])cc3)o2)n1N,-,-,-,43,-,-
Cc1nnc(N/N=C\c2ccc(-c3ccccc3[N+](=O)[O-])o2)n1N,-,-,-,43,-,-
O=C(/C=C/c1ccc(O)c(O)c1)c1ccccc1O,-,-,-,72,61,-
